Measurements taken from ChEMBL document CHEMBL1140699, “Stereospecific high-affinity TRPV1 antagonists: chiral N-(2-benzyl-3-pivaloyloxypropyl) 2-[4-(methylsulfonylamino)phenyl]propionamide analogues” (J Med Chem, 2008).
pKi: −log10 of the molar value. The source made the active and inactive calls. The rule behind the calls is not given here.

Columns and labels:
[1] = molecular target: Transient receptor potential cation channel subfamily V member 1 (Rattus norvegicus) (UniProt O35433); assay: Agonist activity at rat TRPV1 receptor expressed in CHO cells assessed as calcium 45 uptake at 30 uM; type: functional, cell-based
Chain of Transient receptor potential cation channel subfamily V member 1 (Rattus norvegicus) (O35433 whole entry): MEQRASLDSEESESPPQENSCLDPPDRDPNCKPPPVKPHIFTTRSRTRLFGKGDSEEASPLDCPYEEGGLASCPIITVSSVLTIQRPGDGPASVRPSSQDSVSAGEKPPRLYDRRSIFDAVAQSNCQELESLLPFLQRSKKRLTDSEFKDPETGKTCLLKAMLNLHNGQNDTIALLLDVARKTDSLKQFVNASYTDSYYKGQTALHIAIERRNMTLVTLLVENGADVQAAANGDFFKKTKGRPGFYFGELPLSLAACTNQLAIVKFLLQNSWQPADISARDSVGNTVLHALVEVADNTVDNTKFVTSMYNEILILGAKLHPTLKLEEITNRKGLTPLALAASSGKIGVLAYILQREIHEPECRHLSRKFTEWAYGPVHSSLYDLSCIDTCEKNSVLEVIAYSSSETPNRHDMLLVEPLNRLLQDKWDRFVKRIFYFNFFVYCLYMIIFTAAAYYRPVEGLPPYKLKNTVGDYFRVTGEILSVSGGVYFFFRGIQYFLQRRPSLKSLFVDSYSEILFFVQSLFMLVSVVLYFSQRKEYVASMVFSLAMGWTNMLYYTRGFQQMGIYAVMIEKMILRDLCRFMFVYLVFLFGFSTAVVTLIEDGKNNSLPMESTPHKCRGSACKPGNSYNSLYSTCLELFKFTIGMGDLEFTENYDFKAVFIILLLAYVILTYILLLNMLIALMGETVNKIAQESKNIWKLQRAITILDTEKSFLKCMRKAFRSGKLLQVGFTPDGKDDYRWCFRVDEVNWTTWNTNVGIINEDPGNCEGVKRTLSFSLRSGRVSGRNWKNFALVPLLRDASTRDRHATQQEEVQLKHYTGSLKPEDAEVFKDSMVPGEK
Procedure, shortened: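 45Ca2+ uptake in CHO cells heterologously expressing rat TRPV1 (CHO/VR1). Compounds tested for agonism at 30 µM and scored as not effective or weakly effective. Results from 1–5 experiments.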

[2] = molecular target: T1, Transient receptor potential cation channel subfamily V member 1 (Rattus norvegicus, UniProt O35433); assay: (§1) Antagonist activity at rat TRPV1 receptor expressed in CHO cells assessed as calcium 45 uptake; type: functional, cell-based
T1 sequence (O35433 whole entry): as above

[3] = molecular target: T1, Transient receptor potential cation channel subfamily V member 1; assay: Displacement of [3H]RTX from rat TRPV1 receptor expressed in CHO cells; type: cell-based
Procedure, shortened: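 Competitive binding against [3H]resiniferatoxin in CHO cells heterologously expressing rat TRPV1 (CHO/VR1). Affinity reported as Ki.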

[4] = molecular target: Transient receptor potential cation channel subfamily V member 1 (Rattus norvegicus) (UniProt O35433); assay: Antagonist activity at rat TRPV1 receptor expressed in CHO cells assessed as capsaicin-induced calcium 45 uptake; type: functional, cell-based; parameters: concentration or dose not given beside the values
Procedure, shortened: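 Chinese hamster ovary cells heterologously expressing rat TRPV1 (CHO/VR1). Compounds were tested as antagonists of 150 nM capsaicin-induced ⁴⁵Ca²⁺ uptake. Antagonism was reported as Ki, with activity scored at 30 µM where potency was low. Results come from 1–5 experiments.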

[5] = molecular target: Transient receptor potential cation channel subfamily V member 1 (Rattus norvegicus) (UniProt O35433); assay: Agonist activity at rat TRPV1 receptor expressed in CHO cells assessed as calcium 45 uptake relative to 300 nM capsaicin; type: functional, cell-based
[6] = molecular target: Transient receptor potential cation channel subfamily V member 1 (Rattus norvegicus) (UniProt O35433); assay: as §1; type: functional, cell-based

SMILES | Activity [1] | other results
Oc1cc2c(cc1O)CN(C(=S)NCCc1ccc(Cl)cc1)CCC2 | inactive | –
C=C(C)[C@]12C[C@@H](C)[C@@]34O[C@](Cc5ccccc5)(O[C@@H]1[C@@H]3C=C(COC(=O)Cc1cc(I)c(O)c(OC)c1)C[C@]1(O)C(=O)C(C)=C[C@@H]41)O2 [IODORESINIFERATOXIN] | inactive | pKi [2]: 7.91; pKi [3]: 9.21
Cc1ccc(CC(CNC(=O)C(C)c2ccc(NS(C)(=O)=O)cc2)COC(=O)C(C)(C)C)cc1C (configuration not stated) | inactive | –
CC(C)(C)C(=O)OCC(CNC(=O)Cc1ccc(NS(C)(=O)=O)c(F)c1)Cc1ccc(C(C)(C)C)cc1 (configuration not stated) | – | pKi [2]: 6.36; Activity [4]: 56%; Activity [5]: 7%
C[C@H](C(=O)NC[C@@H](COC(=O)C(C)(C)C)Cc1ccc(C(C)(C)C)cc1)c1ccc(NS(C)(=O)=O)c(F)c1 | inactive | pKi [3]: 8.20
C[C@H](C(=O)NC[C@H](COC(=O)C(C)(C)C)Cc1ccccc1)c1ccc(NS(C)(=O)=O)c(F)c1 | inactive | –
C[C@H](C(=O)NC[C@H](COC(=O)C(C)(C)C)Cc1ccc(C(C)(C)C)cc1)c1ccc(NS(C)(=O)=O)c(F)c1 | inactive | pKi [3]: 8.39
CC(C(=O)NCC(COC(=O)C(C)(C)C)Cc1ccc(C(C)(C)C)cc1)c1ccc(NS(C)(=O)=O)c(Cl)c1 (configuration not stated) | – | Activity [4]: 61%
COc1cc(C(C)(C)C(=O)NCC(COC(=O)C(C)(C)C)Cc2ccc(C)c(C)c2)ccc1NS(C)(=O)=O (configuration not stated) | inactive | –
CC(C)(C)C(=O)OCC(CNC(=S)NCc1ccc(NS(C)(=O)=O)c(F)c1)Cc1ccc(C(C)(C)C)cc1 (configuration not stated) | – | pKi [2]: 7.28; Activity [5]: 5%
Cc1ccc(CC(CNC(=O)C(C)c2ccc(NS(C)(=O)=O)c(Cl)c2)COC(=O)C(C)(C)C)cc1C (configuration not stated) | – | Activity [5]: 16%
C[C@@H](C(=O)NC[C@H](COC(=O)C(C)(C)C)Cc1ccccc1)c1ccc(NS(C)(=O)=O)c(F)c1 | inactive | –
Cc1ccc(CC(CNC(=O)C(C)c2ccc(NS(C)(=O)=O)c(F)c2)COC(=O)C(C)(C)C)cc1C (configuration not stated) | inactive | –
Cc1ccc(CC(CNC(=O)C2(c3ccc(NS(C)(=O)=O)c(F)c3)CC2)COC(=O)C(C)(C)C)cc1C (configuration not stated) | inactive | –
Cc1ccc(CC(CNC(=O)C(C)(C)c2ccc(NS(C)(=O)=O)c(F)c2)COC(=O)C(C)(C)C)cc1C (configuration not stated) | inactive | pKi [3]: 6.55
CC(C(=O)NCC(COC(=O)C(C)(C)C)Cc1ccc(C(C)(C)C)cc1)c1ccc(NS(C)(=O)=O)c(F)c1 (configuration not stated) | – | Activity [4]: 95%; Activity [5]: 8%
COc1cc(C(C)C(=O)NCC(COC(=O)C(C)(C)C)Cc2ccc(C)c(C)c2)ccc1NS(C)(=O)=O (configuration not stated) | – | Activity [4]: 63%; Activity [5]: 10%
Cc1ccc(CC(CNC(=O)Cc2ccc(NS(C)(=O)=O)c(F)c2)COC(=O)C(C)(C)C)cc1C (configuration not stated) | – | Activity [4]: 71%
CC(C(=O)NCC(COC(=O)C(C)(C)C)Cc1ccc(C(C)(C)C)cc1)c1ccc(NS(C)(=O)=O)cc1 (configuration not stated) | inactive | –
Cc1ccc(CC(CNC(=S)NCc2ccc(NS(C)(=O)=O)c(F)c2)COC(=O)C(C)(C)C)cc1C (configuration not stated) | inactive | –
C[C@H](C(=O)NC[C@@H](COC(=O)C(C)(C)C)Cc1ccc(C(C)(C)C)cc1)c1ccc(NS(C)(=O)=O)c(Cl)c1 | inactive | –
C[C@@H](C(=O)NC[C@H](COC(=O)C(C)(C)C)Cc1ccc(C(C)(C)C)cc1)c1ccc(NS(C)(=O)=O)c(F)c1 | inactive | –
C[C@@H](C(=O)NC[C@@H](COC(=O)C(C)(C)C)Cc1ccc(C(C)(C)C)cc1)c1ccc(NS(C)(=O)=O)c(F)c1 | – | Activity [5]: 9%
COc1cc(C2(C(=O)NCC(COC(=O)C(C)(C)C)Cc3ccc(C)c(C)c3)CC2)ccc1NS(C)(=O)=O (configuration not stated) | inactive | –
C[C@@H](C(=O)NC[C@@H](COC(=O)C(C)(C)C)Cc1ccccc1)c1ccc(NS(C)(=O)=O)c(F)c1 | inactive | –
COc1cc(C(C)C(=O)NCC(COC(=O)C(C)(C)C)Cc2ccc(C(C)(C)C)cc2)ccc1NS(C)(=O)=O (configuration not stated) | – | Activity [6]: inactive; Activity [5]: 40%
C[C@H](C(=O)NC[C@H](COC(=O)C(C)(C)C)Cc1ccc(C(C)(C)C)cc1)c1ccc(NS(C)(=O)=O)c(Cl)c1 | inactive | –
Cc1ccc(CC(CNC(=O)C(C)(C)c2ccc(NS(C)(=O)=O)cc2)COC(=O)C(C)(C)C)cc1C (configuration not stated) | inactive | –
Cc1ccc(CC(CNC(=O)C2(c3ccc(NS(C)(=O)=O)cc3)CC2)COC(=O)C(C)(C)C)cc1C (configuration not stated) | inactive | –
C[C@H](C(=O)NC[C@@H](COC(=O)C(C)(C)C)Cc1ccccc1)c1ccc(NS(C)(=O)=O)c(F)c1 | inactive | pKi [3]: 7.78
